# Assays:
# Assay type in all cases: functional
# NCI-H23 = assay: Antiproliferative activity against human NCI-H23 cells after 48 hrs by SRB assay; details: NCI-H23, 48 h
# Outline: (§1)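 NCI 60-cell human tumour line panel. Continuous 48 h drug exposure at five concentrations (100, 10, 1.0, 0.1, 0.01 µM). Cell growth estimated by sulforhodamine B protein staining. GI50 = concentration giving 50% reduction in net protein increase versus control cells over the incubation. LC50 = molar concentration killing 50% of cells.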
# KM12 = assay: Antiproliferative activity against human KM12 cells after 48 hrs by SRB assay; details: KM12, 48 h, read-out: LC50 (the source's name)
# Outline: (§2)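 NCI 60-cell-line human tumour panel, secondary five-dose screen. Compounds tested at 100, 10, 1.0, 0.1 and 0.01 µM with 48 h continuous exposure. Cell growth was estimated by sulforhodamine B protein staining. GI50 is the concentration giving a 50% reduction in net protein increase relative to untreated control cells over the incubation. TGI and LC50 were also derived.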
# SW-620 = assay: Antiproliferative activity against human SW620 cells after 48 hrs by SRB assay; details: SW-620, 48 h; outline: as §2
# SF-268 = assay: Antiproliferative activity against human SF268 cells after 48 hrs by SRB assay; details: SF-268, 48 h; outline: as §2
# SK-MEL-5 = assay: Antiproliferative activity against human SK-MEL-5 cells after 48 hrs by SRB assay; details: SK-MEL-5, 48 h; outline: as §1
# SK-MEL-2 = assay: Antiproliferative activity against human SK-MEL-2 cells after 48 hrs by SRB assay; details: SK-MEL-2, 48 h; for CC50: read-out: LC50 (the source's name); outline: as §2
# OVCAR-4 = assay: Antiproliferative activity against human OVCAR4 cells after 48 hrs by SRB assay; details: OVCAR-4, 48 h, read-out: LC50 (the source's name); outline: as §2
# ACHN = assay: Antiproliferative activity against human ACHN cells after 48 hrs by SRB assay; outline: as §1
# RXF 393 = assay: Antiproliferative activity against human RXF393 cells after 48 hrs by SRB assay; details: RXF 393, 48 h; outline: as §1
# SN12C = assay: Antiproliferative activity against human SN12C cells after 48 hrs by SRB assay; details: read-out: LC50 (the source's name); outline: as §2
# TK-10 = assay: Antiproliferative activity against human TK10 cells after 48 hrs by SRB assay; details: TK-10, 48 h; for CC50: read-out: LC50 (the source's name); outline: as §2
# DU-145 = assay: Antiproliferative activity against human DU145 cells after 48 hrs by SRB assay; details: DU-145, 48 h, read-out: LC50 (the source's name); outline: as §2
# PC-3 = assay: Antiproliferative activity against human PC3 cells after 48 hrs by SRB assay; details: PC-3, 48 h; outline: as §2
# MDA-MB-468 = assay: Antiproliferative activity against human MDA-MB-468 cells after 48 hrs by SRB assay; details: MDA-MB-468, 48 h; for CC50: read-out: LC50 (the source's name); outline: as §2
# Hs-578T = assay: Antiproliferative activity against human Hs 578T cells after 48 hrs by SRB assay; details: read-out: LC50 (the source's name); outline: as §2
# CCRF-CEM = assay: Antiproliferative activity against human CCRF-CEM cells after 48 hrs by SRB assay; details: read-out: LC50 (the source's name); outline: as §2
# HL-60 = assay: Antiproliferative activity against human HL-60(TB) cells after 48 hrs by SRB assay; details: HL-60, 48 h; outline: as §2
# K562 = assay: Antiproliferative activity against human K562 cells after 48 hrs by SRB assay; details: K562, 48 h; outline: as §2
# MOLT-4 = assay: Antiproliferative activity against human MOLT4 cells after 48 hrs by SRB assay; details: MOLT-4, 48 h; outline: as §2
# HOP-62 = assay: Antiproliferative activity against human HOP62 cells after 48 hrs by SRB assay; details: HOP-62, 48 h; outline: as §2
# OVCAR-3 = assay: Antiproliferative activity against human OVCAR-3 cells after 48 hrs by SRB assay; details: OVCAR-3, 48 h; outline: as §2
# 786-0 = assay: Antiproliferative activity against human 786-0 cells after 48 hrs by SRB assay; details: 786-0, 48 h; outline: as §2
# [1] = read-out: LC50 (the source's name)
smiles,measurement,setting,value
COc1ccc(C2=NN(C(C)=O)C(c3cn(-c4ccccc4)nc3-c3ccc(Cl)cc3)C2)cc1 (stereo not given),GI50,NCI-H23,1.77 µM
same,CC50,KM12,> 100 µM
same,GI50,SW-620,3.48 µM
same,CC50,SW-620; [1],> 100 µM
same,GI50,SF-268,4.55 µM
same,LC50,SF-268,> 100 µM
same,GI50,SK-MEL-5,1.79 µM
same,CC50,SK-MEL-2,> 100 µM
same,CC50,OVCAR-4,> 100 µM
same,GI50,ACHN,1.82 µM
same,GI50,RXF 393,1.82 µM
same,CC50,SN12C,> 100 µM
same,CC50,TK-10,> 100 µM
same,CC50,DU-145,> 100 µM
same,GI50,PC-3,2.35 µM
same,CC50,PC-3; [1],> 100 µM
same,CC50,MDA-MB-468,> 100 µM
same,CC50,Hs-578T,> 100 µM
O=C(/C=C/c1cn(-c2ccccc2)nc1-c1ccc([N+](=O)[O-])cc1)c1ccc(Cl)cc1,CC50,CCRF-CEM,> 100 µM
same,GI50,HL-60,> 100 µM
same,CC50,HL-60; [1],> 100 µM
same,GI50,K562,0.09 µM
same,CC50,K562; [1],> 100 µM
same,GI50,MOLT-4,0.87 µM
same,CC50,MOLT-4; [1],> 100 µM
same,GI50,HOP-62,26 µM
same,CC50,HOP-62; [1],> 100 µM
same,GI50,NCI-H23,4.99 µM
same,CC50,NCI-H23; [1],> 100 µM
same,CC50,KM12,> 100 µM
same,GI50,SF-268,3.12 µM
same,LC50,SF-268,> 100 µM
same,GI50,SK-MEL-5,> 100 µM
same,CC50,SK-MEL-5; [1],> 100 µM
same,GI50,SK-MEL-2,6.99 µM
same,CC50,SK-MEL-2,57.9 µM
same,GI50,OVCAR-3,1.96 µM
same,CC50,OVCAR-3; [1],> 100 µM
same,GI50,ACHN,4.27 µM
same,CC50,ACHN; [1],> 100 µM
same,GI50,RXF 393,2.08 µM
same,CC50,RXF 393; [1],9.87 µM
same,CC50,SN12C,> 100 µM
same,GI50,TK-10,3.12 µM
same,CC50,TK-10,> 100 µM
same,GI50,786-0,3.94 µM
same,CC50,786-0; [1],> 100 µM
same,CC50,DU-145,> 100 µM
same,GI50,MDA-MB-468,2.91 µM
same,CC50,MDA-MB-468,> 100 µM
